Screening results: PubChem, several laboratories
Most compounds without a hit are left out; they make up all but 4.9% or so of the library.
APP 5'UTR act: APP 5'UTR luciferase reporter activation | activation, % at 2 µM | 1% of 190,000 active | SH-SY5Y APP 5'UTR luciferase reporter, luminescence; zero percent = DMSO vehicle wells;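 active = activation above a set limit, based on mean plus 3 SD of controls, cut at about 140% in these data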
STAT1 inh: reduces IFN-gamma driven STAT1 reporter signal; NIH 3T3 STAT1-luciferase reporter, luminescence; inhibition, % at 5.5 µM; 0.35% of 200,000 active; AID 920;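 active = inhibition above a set limit, the mean inhibition across all tested compounds plus 3 SD, cut at about 34% in these data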;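 also: 0% = IFN-gamma with DMSO and 100% = IFN-gamma with 300 µM nifuroxazide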
STAT1 act: activators of IFN-gamma induced STAT1 signaling | AID 932 | activation (% of control), % at 5.5 µM | 2.6% of 200,000 active | NIH 3T3 STAT1-luciferase reporter, luminescence; 100% = IFN-gamma alone, no compound;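 active = activation above the screen-wide mean activation plus 3 SD, cut at about 130% in these data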;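 also: raw ratio to IFN-gamma control signal so 100% means no change and 0% no light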
NF-kB expr up: compounds increasing NF-kB expression in human neuronal cells | 1.6% of 190,000 active | NF-kB reporter expression; active compounds read high | fold change at 12.5 µM | AID 1239; in the data active = fold change above about 3.3
STAT3 activator: activators of IL-6 induced STAT3 signaling. U3A cells, IL-6 STAT3-luciferase reporter, luminescence; 100% = signal with IL-6 EC80 alone. AID 871. 0.91% of 190,000 active. activation (% of control), % at 5.6 µM;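 active = activation above the screen-wide mean of compound activation plus 3 SD, cut at about 130% in these data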;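 also: 0% = background luminescence of wells with medium and substrate only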
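Detection: reporter luminescence signal / Assay system: STAT1-lacking human U3A cells, STAT3 luciferase reporter / Incubation: compound pre-incubation 1 h before IL-6, then 6 h stimulation at 37 °C / Control set: IL-6-only high control / Read-out: % activation relative to IL-6 control / Probe or stimulus: Interleukin-6, 33 ng/mL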
STAT3 inh-1: inhibitors of IL-6 induced STAT3 signaling; U3A cells, IL-6 STAT3-luciferase reporter, luminescence; host cell line lacks STAT1; inhibition, % at 5.5 µM; 0.89% of 190,000 active; AID 862;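 active = inhibition above the mean inhibition across all screened compounds plus 3 SD, cut at about 44% in these data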;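 also: 0% = DMSO only wells and 100% = 100 µM nifuroxazide control wells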
STAT3 inh-2: confirmation of STAT3 signaling inhibitors; AID 1265; U3A cells, IL-6 STAT3 luciferase reporter, luminescence; cell line lacks STAT1; inhibition, % at 5.7 µM; 45% of 1,200 active; shares compounds with STAT3 inh-1;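 active = inhibition above the hit cutoff computed for the primary STAT3 screen, cut at about 44% in these data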;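 also: 0% = IL-6 plus DMSO and 100% = IL-6 plus nifuroxazide control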
NFkB inh 2: NF-kappaB inhibition in STAT3 inhibitor counter-screen | shares compounds with STAT3 inh-1 | HEK293T NF-kB luciferase reporter, TNF-alpha induced | inhibition, % at 5.7 µM | 36% of 1,200 active | AID 1308;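 active = inhibition above the mean of solvent-only control wells plus 3 SD, cutoff set per campaign, cut at about 13% in these data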;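 also: 0% = TNF-alpha with DMSO and 100% = TNF-alpha with MG high control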
STAT1 inh STAT3c: counter-screen for STAT3 inhibitors: STAT1 inhibition. inhibition, % at 5.7 µM. NIH 3T3 STAT1-luciferase reporter, IFN-gamma induced, luminescence. 27% of 1,200 active. shares compounds with STAT3 inh-1;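 active = inhibition above the mean plus 3 SD of solvent-only control wells, limit set per screening run, cut at about 16% in these data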;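 also: 0% = DMSO with IFN-gamma and 100% = nifuroxazide control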
* marks the source's active call; other numbers are inactive results; x = no result shown; ! = not active in a repeat.

SMILES | APP 5'UTR act | STAT1 inh | STAT1 act | NF-kB expr up | STAT3 activator | STAT3 inh-1 | STAT3 inh-2 | NFkB inh 2 | STAT1 inh STAT3c
COc1cc(C2CC(=O)c3c([nH]c(C(=O)OCCOC(C)C)c3C)C2)cc(OC)c1OC (configuration not stated) | -22 | 26 | 77 | 0.53 | 55 | 59* | 46* | 12 | 21*
O=C(c1ccccc1)N1CCN(Cc2c[nH]c3ccccc23)CC1 | -35 | 1 | 98 | 0.85 | 126 | -28 | x | x | x
O=C(C[n+]1ccc(C(=O)N/N=C/c2ccc(Cl)cc2Cl)cc1)c1ccccc1 | -13 | 2 | 99 | 1.2 | 96 | 2 | x | x | x
COc1nc(-c2ccccc2)ccc1-c1noc(-c2cccs2)n1 | 33 | -7 | 106 | x | 118 | -18 | x | x | x
NC(=O)c1ccccc1N/C=C/C(=O)c1ccc(Cl)cc1 | 148* | 9 | 91 | 6.9* | 50 | 60* | 27 | -2 | -84
COc1ccc(OCC(=O)N/N=C(/C)Cc2ccccc2)cc1 | 6 | -5 | 104 | 0.86 | 94 | 5 | x | x | x
CC(=O)Nc1ccccc1OCC(=O)N(Cc1ccccc1)C(C)C | 8 | 16 | 86 | 0.84 | 88 | 13 | x | x | x
O=C(Nc1ccc(NC(=O)c2ccco2)nc1)c1ccco1 | 164* | -1 | 99 | 4* | 57 | 54* | 5 | -22 | -62
CCOc1ccc2nc(NC(=O)CCn3cccc3)sc2c1 | -13 | -14 | 112 | 1.4 | 96 | 13 | x | x | x
O=C(Cc1ccccc1[N+](=O)[O-])NCCC1=CCCCC1 | 14 | -1 | 100 | 1.1 | 108 | -1 | x | x | x
O=C(NC1CCCCC1)C(c1cccnc1)N(CCc1ccccc1)C(=O)Cc1cccs1 (configuration not stated) | 4 | 10 | 91 | 1.1 | 101 | -3 | x | x | x
CCOc1ccc(-n2c(-c3ccccc3)c[n+]3c2CCC3)cc1 | -22 | 34 | 68 | 0.65 | 43 | 71* | 59* | 0 | 22*
O=C(c1ccccc1)c1cnc(-c2ccccc2)s1 | 157* | -33 | 130* | 9.9* | 59 | 52* | 17 | -30 | -77
Clc1ccc(CCNc2ncnc3nc[nH]c23)cc1 | -2 | 3 | 98 | 0.97 | 61 | 52* | 35 | 1 | -13
N/C(=N\OC(=O)c1ccc(Cl)c([N+](=O)[O-])c1)c1ccccn1 | 25 | 3 | 99 | 1.8 | 90 | 17 | x | x | x
CC(C)(C)C(=O)Nc1ccc(-c2cn3ccsc3n2)cc1 | 158* | 31 | 72 | 3.3* | 43 | 72* | 42 | -2 | -21
O=C(C1CCCN(S(=O)(=O)c2ccccc2[N+](=O)[O-])C1)N1CCN(c2ccccc2)CC1 (configuration not stated) | 13 | -4 | 103 | 0.82 | 102 | -3 | x | x | x
CC1CCC(C(C)C)C(OC(=O)Cn2c(-c3ccccc3)[n+](C)c3ccccc32)C1 (configuration not stated) | 19 | 20 | 82 | 0.77 | 57 | 53*! | 34 | 3 | 22*
CC(C)c1nnc(NC(=O)CCCC(=O)O)s1 | 4 | 11 | 90 | 0.94 | 102 | 2 | x | x | x
CCN1/C(=C/c2ccc3ccccc3[n+]2CC)C=Cc2ccccc21 | -33 | 29 | 73 | 1.2 | 23 | 92* | 90* | 52* | 22*
O=C(Nc1ccc2c(c1)C(=O)N(CC1CCCO1)C2=O)c1ccc(Cl)c(Cl)c1 (configuration not stated) | 0 | -11 | 110 | 1.1 | 41 | 72* | 62* | 14* | -16
O=C(Nc1cccc(S(=O)(=O)Nc2ccccc2Cl)c1)c1ccc(Cl)nc1 | -13 | 24 | 78 | 1.2 | 66 | 44* | 50* | 11 | 13
O=C(CSc1nc(-c2ccco2)cc(C(F)(F)F)n1)Nc1ccc(C(=O)N2CCCCC2)cc1 | 5 | 7 | 94 | 0.68 | 62 | 50* | 46* | 15* | 18*
Cc1ccc(-c2nnc(SCC(N)=O)n2C)cc1 | -2 | -8 | 107 | 1.1 | 100 | 6 | x | x | x
